One test relates to SW-620. Nature of the test: Inhibition of cell growth of SW620 cell lines using cell-based assay. Format: functional. The following applies: Homo sapiens. The procedure, abridged: (§1)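 Cells kept in RPMI-1640 with 5% fetal bovine serum and plated at 5.0 × 10^4/mL. Next day they were dosed at 0.5, 5, 50, 500 and 5000 ng/mL and cultured 2 days. Survival was read by sulforhodamine B. IC50 is the concentration inhibiting growth by 50%, taken from the five-point dose-response curve.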

In test [1] the target is Receptor tyrosine-protein kinase erbB-2 (Homo sapiens, UniProt P04626). Nature of the test: Inhibition of human epidermal growth factor receptor (HER-2) using enzyme assay. The procedure, abridged: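 His6-tagged HER-2 cytoplasmic domain was expressed in Sf-9 cells and purified on Ni-NTA (about 80% pure). Enzyme (12.5 ng/well) was preincubated with compound 10 min at room temperature in HEPES pH 7.4. Autophosphorylation ran 1 h with MnCl2/Na3VO4/DTT buffer plus 0.1 mM ATP–50 mM MgCl2 (as added). Europium anti-phosphotyrosine time-resolved fluorescence was read at 340/615 nm. IC50 came from eight concentrations, mean of duplicates.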

The test system of another test is SK-BR-3. The experiment in a line: Inhibition of cell growth of SKBr3 cell lines using cell-based assay. The class given is functional. The conditions noted are these: Homo sapiens. The procedure, abridged:
as §1

The target of test [2] is Epidermal growth factor receptor (Homo sapiens, UniProt P00533). Nature of the test: Inhibition of epidermal growth factor receptor using enzyme assay.
In test [3] the test system is A-431. The experiment in a line: Inhibition of human epidermoid carcinoma xenograft (A431) tumor growth. The class given is functional, cell-based. The procedure, abridged: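 Female athymic nu/nu mice received 5 × 10^6 A431 cells sc in the flank. At 80–120 mg tumor mass they were randomized, 10 per group. Dosing was oral, once daily on days 1–10, 40 mg/kg in 0.2% Klucel, with a vehicle control. Tumor mass [(length × width²)/2] was measured every 7 days from day 8 to 29. Relative growth is versus day 0, compared by Student t-test of log values.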

Test [4] deals with A-431. The experiment in a line: Inhibition of cell growth of human epidermoid carcinoma xenograft (A431) model using cell based assay. Format: functional.

The structures appear in SMILES notation.

Epidermal growth factor receptor, sequence (P00533 whole entry): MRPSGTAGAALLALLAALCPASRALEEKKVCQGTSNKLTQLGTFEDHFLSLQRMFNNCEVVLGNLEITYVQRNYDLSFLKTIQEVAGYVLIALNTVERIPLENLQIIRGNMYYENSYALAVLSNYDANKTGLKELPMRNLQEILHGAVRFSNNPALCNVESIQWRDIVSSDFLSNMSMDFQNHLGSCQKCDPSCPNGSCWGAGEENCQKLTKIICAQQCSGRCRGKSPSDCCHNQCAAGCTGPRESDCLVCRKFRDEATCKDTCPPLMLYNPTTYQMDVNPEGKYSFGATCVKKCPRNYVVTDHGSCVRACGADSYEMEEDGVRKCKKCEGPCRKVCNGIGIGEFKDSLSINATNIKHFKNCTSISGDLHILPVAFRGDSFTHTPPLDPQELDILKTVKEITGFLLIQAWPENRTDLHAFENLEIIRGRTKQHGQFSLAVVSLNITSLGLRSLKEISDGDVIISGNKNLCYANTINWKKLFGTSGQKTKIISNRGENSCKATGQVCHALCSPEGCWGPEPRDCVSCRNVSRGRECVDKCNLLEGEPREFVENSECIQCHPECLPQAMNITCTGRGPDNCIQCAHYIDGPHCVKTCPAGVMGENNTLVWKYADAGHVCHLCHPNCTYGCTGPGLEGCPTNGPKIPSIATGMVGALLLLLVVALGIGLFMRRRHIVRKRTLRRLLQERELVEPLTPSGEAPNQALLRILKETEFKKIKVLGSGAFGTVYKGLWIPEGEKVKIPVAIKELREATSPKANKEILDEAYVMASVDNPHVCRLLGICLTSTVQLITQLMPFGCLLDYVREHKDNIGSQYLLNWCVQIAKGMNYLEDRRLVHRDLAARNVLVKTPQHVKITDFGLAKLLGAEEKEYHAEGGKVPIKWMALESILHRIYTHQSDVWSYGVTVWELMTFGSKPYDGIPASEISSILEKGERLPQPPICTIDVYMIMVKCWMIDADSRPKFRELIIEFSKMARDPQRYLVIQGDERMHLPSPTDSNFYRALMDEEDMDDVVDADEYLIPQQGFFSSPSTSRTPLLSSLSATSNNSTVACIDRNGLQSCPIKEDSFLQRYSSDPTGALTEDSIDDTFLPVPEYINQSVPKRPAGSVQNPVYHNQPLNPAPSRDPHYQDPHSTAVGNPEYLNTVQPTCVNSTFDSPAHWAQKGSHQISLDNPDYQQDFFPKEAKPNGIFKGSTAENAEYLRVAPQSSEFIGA
Receptor tyrosine-protein kinase erbB-2, sequence (P04626 whole entry, the tested form may be a part): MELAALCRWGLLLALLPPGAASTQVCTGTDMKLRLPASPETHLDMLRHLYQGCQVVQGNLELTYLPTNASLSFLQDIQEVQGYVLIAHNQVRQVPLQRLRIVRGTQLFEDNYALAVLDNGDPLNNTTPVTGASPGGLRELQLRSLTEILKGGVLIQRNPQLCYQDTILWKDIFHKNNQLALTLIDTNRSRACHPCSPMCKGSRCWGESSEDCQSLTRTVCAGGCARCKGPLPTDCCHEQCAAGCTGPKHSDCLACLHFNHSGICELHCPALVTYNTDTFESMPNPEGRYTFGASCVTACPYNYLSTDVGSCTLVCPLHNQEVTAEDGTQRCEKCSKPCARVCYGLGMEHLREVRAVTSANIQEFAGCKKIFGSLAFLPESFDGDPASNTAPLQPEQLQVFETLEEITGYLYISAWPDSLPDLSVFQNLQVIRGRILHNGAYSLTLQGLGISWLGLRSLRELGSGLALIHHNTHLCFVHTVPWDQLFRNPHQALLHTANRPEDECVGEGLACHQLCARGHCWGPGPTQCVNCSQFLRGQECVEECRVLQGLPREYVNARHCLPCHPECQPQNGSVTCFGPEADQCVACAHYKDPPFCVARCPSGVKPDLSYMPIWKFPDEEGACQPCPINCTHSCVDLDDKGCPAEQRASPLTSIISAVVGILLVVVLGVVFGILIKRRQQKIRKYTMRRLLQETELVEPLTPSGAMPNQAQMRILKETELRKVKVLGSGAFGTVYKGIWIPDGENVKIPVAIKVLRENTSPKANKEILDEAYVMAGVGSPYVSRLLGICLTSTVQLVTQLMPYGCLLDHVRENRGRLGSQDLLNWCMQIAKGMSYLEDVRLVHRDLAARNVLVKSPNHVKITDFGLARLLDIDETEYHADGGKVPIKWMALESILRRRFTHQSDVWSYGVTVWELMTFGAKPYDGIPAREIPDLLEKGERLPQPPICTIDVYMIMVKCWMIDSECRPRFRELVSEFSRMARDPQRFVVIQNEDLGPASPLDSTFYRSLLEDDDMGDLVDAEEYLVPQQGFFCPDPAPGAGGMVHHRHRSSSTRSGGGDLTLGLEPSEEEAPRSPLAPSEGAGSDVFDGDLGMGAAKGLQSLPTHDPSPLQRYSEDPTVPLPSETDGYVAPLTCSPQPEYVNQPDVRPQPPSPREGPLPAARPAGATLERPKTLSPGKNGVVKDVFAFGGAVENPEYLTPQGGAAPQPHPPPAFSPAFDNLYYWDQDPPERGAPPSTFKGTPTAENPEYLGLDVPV

As a reminder, the IC50 is the concentration that gives 50% inhibition. A lower IC50 goes with greater potency. On to `CN(C)CC#CC(=O)Nc1ccc2ncnc(Nc3cccc(Br)c3)c2c1`, for which the IC50 in the test on SW-620 came to 530 nM; in test [1], 14 nM; with SK-BR-3 it was 11 nM.
Consider `C/C=C\C(=O)Nc1ccc2ncnc(Nc3cccc(Br)c3)c2c1`, for which the half-maximal inhibitory concentration (IC50) in the test with SW-620 came to 12500 nM; in test [1] it was 21700 nM; with SK-BR-3, 742 nM.
Regarding `C=C(CN1CCOCC1)C(=O)Nc1ccc2ncnc(Nc3cccc(Br)c3)c2c1`, the IC50 with SW-620 was 470 nM; in test [1] it was 458 nM; in test [2] it was 107 nM; in the test with SK-BR-3, 3 nM; with A-431 [3] it was 128 nM.
As to `C/C=C/C(=O)Nc1ccc2ncnc(Nc3cccc(Br)c3)c2c1`, the IC50 with SW-620 worked out at 13100 nM; in test [1], 91300 nM; in the test on SK-BR-3, 1100 nM.
For `CC#CC(=O)Nc1ccc2ncnc(Nc3cccc(Br)c3)c2c1` the same measures were 1500 nM, 378 nM and 17 nM.
Regarding `C=CCN(C)CC#CC(=O)Nc1ccc2ncnc(Nc3cccc(Br)c3)c2c1`, the IC50 in the test with SW-620 is 289 nM; in test [1], 85 nM; in test [2], 71 nM; in the test on SK-BR-3 it was 1 nM; with A-431 [3], 33 nM.
On to `CCN(CC)CC#CC(=O)Nc1ccc2ncnc(Nc3cccc(Br)c3)c2c1`, for which the IC50 in the test with SW-620 worked out at 610 nM; in test [1] it was 38 nM; in test [2] it was 12 nM; in the test on A-431 [4], 111 nM; in the test on SK-BR-3, 6 nM.
For `CCCN(CC#CC(=O)Nc1ccc2ncnc(Nc3cccc(Br)c3)c2c1)CCC` the same measures were 198 nM, 177 nM, 62 nM, 42 nM and 2 nM.
For `COCCN(C)C/C=C/C(=O)Nc1ccc2ncnc(Nc3cccc(Br)c3)c2c1`, in that order: 5890 nM, 634 nM, 62 nM, 564 nM and 3 nM.
For `COCCOCC#CC(=O)Nc1ccc2ncnc(Nc3cccc(Br)c3)c2c1`, in that order: 945 nM, 116 nM, 65 nM, 77 nM and 9 nM.
`O=C(/C=C/CN1CCCCC1)Nc1ccc2ncnc(Nc3cccc(Br)c3)c2c1`: the IC50 amounted to 2680 nM in the test with SW-620; 1560 nM in test [1]; 106 nM in test [2]; 182 nM in the test on A-431 [4]; 4 nM in the test with SK-BR-3.
For `O=C(C#CCN1CCCCC1)Nc1ccc2ncnc(Nc3cccc(Br)c3)c2c1`, in that order: 302 nM, 73 nM, 57 nM, 32 nM and 2 nM.
For `CCN(CC)C/C=C/C(=O)Nc1ccc2ncnc(Nc3cccc(Br)c3)c2c1`, in that order: 2390 nM, 1160 nM, 73 nM, 194 nM and 2 nM.
For `COC[C@@H]1CCCN1C/C=C/C(=O)Nc1ccc2ncnc(Nc3cccc(Br)c3)c2c1` the same measures were 2620 nM, 1910 nM, 131 nM, 222 nM and 2 nM.
Consider `O=C(C#CCN1CCOCC1)Nc1ccc2ncnc(Nc3cccc(Br)c3)c2c1`, for which the IC50 in the test on SW-620 is 1660 nM; in test [1], 53 nM; in test [2], 20 nM; in the test with A-431 [4], 150 nM; with SK-BR-3, 2 nM.
Take `CN(C)/C=C/C(=O)Nc1ccc2ncnc(Nc3cccc(Br)c3)c2c1`: the IC50 in the test on SW-620 was 12100 nM; in test [1] it was 25700 nM; in test [2], 250 nM; in the test on SK-BR-3, 1760 nM; in the test on A-431 [3], 2100 nM.
With `CN(C/C=C/C(=O)Nc1ccc2ncnc(Nc3cccc(Br)c3)c2c1)CCO`, the IC50 in the test on SW-620 stood at 7530 nM; in test [1], 414 nM; in test [2] it was 14 nM; in the test with A-431 [4], 329 nM; in the test on SK-BR-3, 3 nM.
For `CC(C)N(C)CC#CC(=O)Nc1ccc2ncnc(Nc3cccc(Br)c3)c2c1`, in that order: 232 nM, 113 nM, 85 nM, 77 nM and 4 nM.
As to `CN(C)C/C=C/C(=O)Nc1ccc2ncnc(Nc3cccc(Br)c3)c2c1`, the results for the IC50 (in the test with SW-620; in test [1]; with SK-BR-3) were 2340 nM, 301 nM and 2 nM, respectively.
`COC[C@@H]1CCCN1C/C=C\C(=O)Nc1ccc2ncnc(Nc3cccc(Br)c3)c2c1`: the IC50 with SW-620 is 2860 nM; in test [1], 2920 nM; in test [2], 194 nM; in the test with A-431 [4], 353 nM; in the test with SK-BR-3, 13 nM.
For `CC(C)N(CC#CC(=O)Nc1ccc2ncnc(Nc3cccc(Br)c3)c2c1)C(C)C`, in that order: 302 nM, 162 nM, 97 nM, 94 nM and 4 nM.
For `COCC1CCCN1CC#CC(=O)Nc1ccc2ncnc(Nc3cccc(Br)c3)c2c1` (centres undefined) the same measures were 324 nM, 117 nM, 65 nM, 81 nM and 2 nM.
With `O=C(C#CCO)Nc1ccc2ncnc(Nc3cccc(Br)c3)c2c1`, the IC50 was found to be 16 nM in test [1] and 43 nM in the test with SK-BR-3.
As for `COCOCC#CC(=O)Nc1ccc2ncnc(Nc3cccc(Br)c3)c2c1`, the 50% inhibitory concentration (IC50) in the test on SW-620 amounted to 2080 nM; in test [1], 122 nM; in test [2], 59 nM; with SK-BR-3 it was 92 nM; in the test with A-431 [3] it was 306 nM.
In the case of `CCCN(C/C=C/C(=O)Nc1ccc2ncnc(Nc3cccc(Br)c3)c2c1)CCC`, the IC50 in the test on SW-620 was found to be 2280 nM; in test [1], 1430 nM; in test [2], 90 nM; with A-431 [4], 145 nM; in the test with SK-BR-3, 2 nM.
For `O=C(C#CCN1CCSCC1)Nc1ccc2ncnc(Nc3cccc(Br)c3)c2c1` the same measures were 581 nM, 124 nM, 95 nM, 83 nM and 2 nM.
For `O=C(/C=C/CN1CCSCC1)Nc1ccc2ncnc(Nc3cccc(Br)c3)c2c1`, in that order: 8470 nM, 2810 nM, 203 nM, 589 nM and 12 nM.
For `O=C(/C=C/Cn1cccn1)Nc1ccc2ncnc(Nc3cccc(Br)c3)c2c1`, in that order: 11100 nM, 15600 nM, 1120 nM, 1370 nM and 568 nM.
`C=C(C)C(=O)Nc1ccc2ncnc(Nc3cccc(Br)c3)c2c1`: the values for the IC50 (in the test with SW-620; in test [1]; with SK-BR-3) were 20700 nM, 15200 nM and 2220 nM, respectively.
`O=C(/C=C/CN1CCC(N2CCCCC2)CC1)Nc1ccc2ncnc(Nc3cccc(Br)c3)c2c1`: the IC50 in the test on SW-620 turned out to be 4150 nM; in test [1], 1590 nM; in test [2], 68 nM; in the test on A-431 [4] it was 756 nM; in the test on SK-BR-3 it was 10 nM.
Take `COC/C=C/C(=O)Nc1ccc2ncnc(Nc3cccc(Br)c3)c2c1`: the IC50 was 12100 nM in the test on SW-620; 8830 nM in test [1]; 1130 nM in test [2]; 8500 nM in the test with A-431 [4]; 370 nM in the test on SK-BR-3.
For `CCN1CCN(CC#CC(=O)Nc2ccc3ncnc(Nc4cccc(Br)c4)c3c2)CC1`, in that order: 4600 nM, 183 nM, 65 nM, 598 nM and 62 nM.
As for `COC[C@H]1CCCN1C/C=C/C(=O)Nc1ccc2ncnc(Nc3cccc(Br)c3)c2c1`, the IC50 came to 10100 nM with SW-620; 733 nM in test [1]; 85 nM in test [2]; 616 nM in the test with A-431 [4]; 1 nM in the test on SK-BR-3.
For `O=C(/C=C/CN1CCOCC1)Nc1ccc2ncnc(Nc3cccc(Br)c3)c2c1` the same measures were 10700 nM, 2780 nM, 74 nM, 1890 nM and 13 nM.
For `CN1CCC=C(C(=O)Nc2ccc3ncnc(Nc4cccc(Br)c4)c3c2)C1` the same measures were 10500 nM, 5040 nM, 115 nM, 2340 nM and 478 nM.
For `COCC#CC(=O)Nc1ccc2ncnc(Nc3cccc(Br)c3)c2c1`, in that order: 1730 nM, 33 nM, 9 nM, 268 nM and 46 nM.
For the compound `C=CC(=O)Nc1ccc2ncnc(Nc3cccc(Br)c3)c2c1`, the IC50 came to 4130 nM with SW-620, 114 nM in test [1], 15 nM in the test with SK-BR-3 and 95 nM with A-431 [3].

The values above are taken from ChEMBL document CHEMBL1134561, “6-Substituted-4-(3-bromophenylamino)quinazolines as putative irreversible inhibitors of the epidermal growth factor receptor (EGFR) and human epidermal growth factor receptor (HER-2) tyrosine kinases with enhanced antitumor activity” (J Med Chem, 2001).
